Laboratory results published in ChEMBL document CHEMBL2010745, “Optimization of the First Selective Steroid-11β-hydroxylase (CYP11B1) Inhibitors for the Treatment of Cortisol Dependent Diseases” (ACS Med Chem Lett, 2011).

How the values were obtained:
CYP19 (aromatase) = molecular target: T1, CYP19 (aromatase) (Homo sapiens, UniProt P11511); test: Inhibition of CYP19 in human placental microsomes using [1beta-3H]androstenedione as substrate at 0.5 uM; details: probe [1beta-3H]androstenedione
T1 sequence (P11511 whole entry): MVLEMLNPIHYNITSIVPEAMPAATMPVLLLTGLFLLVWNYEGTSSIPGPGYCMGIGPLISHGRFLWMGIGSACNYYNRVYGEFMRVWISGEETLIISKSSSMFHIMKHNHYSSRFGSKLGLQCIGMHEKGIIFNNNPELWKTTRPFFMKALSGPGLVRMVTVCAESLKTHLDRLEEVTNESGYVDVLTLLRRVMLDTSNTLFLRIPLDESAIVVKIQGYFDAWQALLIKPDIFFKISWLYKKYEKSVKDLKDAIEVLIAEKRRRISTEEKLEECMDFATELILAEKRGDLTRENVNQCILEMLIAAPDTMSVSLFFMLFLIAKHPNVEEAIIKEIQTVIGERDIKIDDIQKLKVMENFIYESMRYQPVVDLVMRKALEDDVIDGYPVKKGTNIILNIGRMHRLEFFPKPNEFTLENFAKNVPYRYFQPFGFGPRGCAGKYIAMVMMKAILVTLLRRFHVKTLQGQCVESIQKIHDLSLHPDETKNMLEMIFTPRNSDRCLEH

Homo sapiens = species: Homo sapiens; test: Selectivity ratio of IC50 for human CYP11B2 to IC50 for human CYP11B1
CYP17 = molecular target: T2, CYP17 (Homo sapiens, UniProt P05093); test: Inhibition of human recombinant CYP17 expressed in Escherichia coli using progesterone as substrate at 2 uM; details: probe progesterone
T2 sequence (P05093 whole entry): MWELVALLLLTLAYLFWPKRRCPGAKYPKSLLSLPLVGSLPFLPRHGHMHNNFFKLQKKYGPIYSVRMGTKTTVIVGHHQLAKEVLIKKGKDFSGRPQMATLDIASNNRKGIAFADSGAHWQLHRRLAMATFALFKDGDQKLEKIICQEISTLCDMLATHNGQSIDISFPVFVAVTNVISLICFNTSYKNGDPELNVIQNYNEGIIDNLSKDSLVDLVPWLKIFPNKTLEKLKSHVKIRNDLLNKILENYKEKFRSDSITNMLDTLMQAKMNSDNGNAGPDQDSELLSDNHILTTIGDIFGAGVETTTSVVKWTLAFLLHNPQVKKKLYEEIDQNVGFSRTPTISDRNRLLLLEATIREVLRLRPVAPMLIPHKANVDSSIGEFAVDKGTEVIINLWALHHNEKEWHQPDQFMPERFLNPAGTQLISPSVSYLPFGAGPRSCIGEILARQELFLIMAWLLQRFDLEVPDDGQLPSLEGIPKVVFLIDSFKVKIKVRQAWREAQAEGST
Outline: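 Recombinantly expressed human CYP17 with progesterone as substrate. Inhibition is reported as percent at an inhibitor concentration of 2.0 μM.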

[1] = molecular target: T3, Cytochrome P450 11B2, mitochondrial (Homo sapiens, UniProt P19099); test: Inhibition of human CYP11B2 expressed in hamster V79 MZ cells using [3H] 11 deoxycorticosterone as substrate at 500 nM by HPLC radioflow detector; type: cell-based; details: v79, 0.5 µM
T3 sequence (P19099 whole entry): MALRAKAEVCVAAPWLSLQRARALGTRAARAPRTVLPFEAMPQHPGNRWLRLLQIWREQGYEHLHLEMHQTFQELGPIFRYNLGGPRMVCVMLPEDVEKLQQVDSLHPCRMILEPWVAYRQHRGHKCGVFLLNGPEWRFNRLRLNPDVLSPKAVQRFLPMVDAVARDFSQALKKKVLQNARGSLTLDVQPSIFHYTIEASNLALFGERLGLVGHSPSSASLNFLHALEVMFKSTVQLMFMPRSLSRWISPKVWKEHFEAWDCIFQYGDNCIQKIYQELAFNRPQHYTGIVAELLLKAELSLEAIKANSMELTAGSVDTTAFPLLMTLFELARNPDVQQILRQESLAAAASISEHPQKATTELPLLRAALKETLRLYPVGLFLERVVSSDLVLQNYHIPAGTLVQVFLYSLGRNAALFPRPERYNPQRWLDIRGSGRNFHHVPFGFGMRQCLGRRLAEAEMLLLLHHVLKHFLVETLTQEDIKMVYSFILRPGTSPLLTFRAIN

[2] = molecular target: T3, Cytochrome P450 11B2, mitochondrial; test: Inhibition of human CYP11B2 expressed in hamster V79 MZ cells using [3H] 11 deoxycorticosterone as substrate by HPLC radioflow detector; type: cell-based
[3] = molecular target: T4, Cytochrome P450 11B1, mitochondrial (Homo sapiens, UniProt P15538); test: Inhibition of human CYP11B1 expressed in hamster V79 MZ cells using [3H] 11 deoxycorticosterone as substrate by HPLC radioflow detector; type: cell-based
T4 sequence (P15538 whole entry): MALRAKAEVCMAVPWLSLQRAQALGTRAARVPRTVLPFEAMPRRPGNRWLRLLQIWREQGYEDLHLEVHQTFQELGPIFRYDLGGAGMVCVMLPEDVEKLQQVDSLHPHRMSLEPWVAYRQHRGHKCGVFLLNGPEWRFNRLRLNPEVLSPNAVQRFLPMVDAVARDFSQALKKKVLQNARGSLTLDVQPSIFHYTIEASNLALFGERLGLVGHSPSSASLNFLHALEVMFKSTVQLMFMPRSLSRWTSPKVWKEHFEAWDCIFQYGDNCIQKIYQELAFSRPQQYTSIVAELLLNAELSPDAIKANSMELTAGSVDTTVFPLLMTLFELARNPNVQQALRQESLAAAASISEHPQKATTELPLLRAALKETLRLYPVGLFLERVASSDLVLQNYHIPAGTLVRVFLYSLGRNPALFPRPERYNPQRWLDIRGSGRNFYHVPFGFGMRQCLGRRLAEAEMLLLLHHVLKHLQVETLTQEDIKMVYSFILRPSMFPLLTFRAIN

SMILES	inhibition at 0.5 µM (CYP19 (aromatase))	Ratio IC50 (Homo sapiens)	inhibition at 2 µM (CYP17)	inhibition (INH) [1]	IC50 [2]	IC50 [3]
c1cn(Cc2ccc(-c3cncnc3)nc2)cn1	–	–	–	Not Active	–	–
c1coc(-c2cc(Cn3ccnc3)cnc2-c2ccco2)c1	–	29	–	–	–	–
Brc1ccc(Cn2ccnc2)cn1	–	–	–	–	> 1 µM	–
O=Cc1ccc(-c2ccc(Cn3ccnc3)cn2)cc1	< 10%	–	< 10%	–	> 1 µM	–
N#Cc1ccc(-c2ccc(Cn3ccnc3)cn2)cc1	–	–	–	–	> 1 µM	–
COc1ccc(-c2ccc(Cn3ccnc3)cn2)cc1	< 10%	–	< 10%	–	> 1 µM	–
Clc1ccc(-c2ccc(Cn3ccnc3)cn2)s1	30%	2.6	–	–	–	–
c1cc(Cn2ccnc2)ccn1	–	–	–	–	> 1 µM	–
c1cncc(-c2ccc(Cn3ccnc3)cn2)c1	–	8	–	–	–	–
c1cn(Cc2ccc(-c3ccoc3)nc2)cn1	< 10%	37	< 10%	–	–	–
c1csc(-c2ncccc2Cn2ccnc2)c1	< 10%	16	< 10%	–	–	–
N#Cc1ncccc1Cn1ccnc1	–	–	–	–	> 1 µM	–
O=Cc1ccc(-c2ccc(Cn3ccnc3)cn2)s1	19%	16	< 10%	–	–	–
Brc1ncccc1Cn1ccnc1	< 10%	15	< 10%	–	–	–
Clc1ncc(Cn2ccnc2)cc1-c1cccs1	< 10%	6	< 10%	–	0.416 µM	0.073 µM
Clc1ncc(Cn2ccnc2)cc1Br	–	3.4	–	–	–	–
COc1ccc(-c2ccc(Cn3ccnc3)cn2)cn1	–	–	–	–	> 1 µM	> 1 µM
c1ccc(-c2cc(Cn3ccnc3)cnc2-c2ccccc2)cc1	< 10%	2.4	< 10%	–	–	–
c1cncc(Cn2ccnc2)c1	–	–	–	–	> 1 µM	–
c1cn(Cc2ccc(-c3ccsc3)nc2)cn1	< 10%	26	< 10%	–	–	–
c1ccc(N(c2ccccc2)c2ccc(-c3ccc(Cn4ccnc4)cn3)cc2)cc1	< 10%	–	< 10%	Not Active	–	–
COc1ccc(-c2ccc(Cn3ccnc3)cn2)cc1OC	< 10%	–	< 10%	–	> 1 µM	> 1 µM
Cc1ccc(-c2ccc(Cn3ccnc3)cn2)cc1N	< 10%	–	< 10%	–	> 1 µM	–
c1cc(-c2ccc(Cn3ccnc3)cn2)ccn1	–	3.5	–	–	–	–

The next lines start with the values.

inhibition at 0.5 µM (CYP19 (aromatase))	Ratio IC50 (Homo sapiens)	inhibition at 2 µM (CYP17)	inhibition (INH) [1]	IC50 [2]	IC50 [3]	SMILES
< 10%	31	< 10%	–	–	–	c1coc(-c2ccc(Cn3ccnc3)cn2)c1
< 10%	5	< 10%	–	–	–	Fc1ccc(-c2ccc(Cn3ccnc3)cn2)cc1F
–	10	–	–	–	–	c1ccc2c(-c3ccc(Cn4ccnc4)cn3)cncc2c1
–	1	–	–	–	–	c1ccc2sc(-c3ccc(Cn4ccnc4)cn3)cc2c1
< 10%	21	< 10%	–	–	–	Nc1ccccc1-c1ccc(Cn2ccnc2)cn1
–	18	–	–	–	–	c1ccc(-c2ccc(Cn3ccnc3)cn2)cc1
–	14	–	–	–	–	Oc1ccc(-c2ccc(Cn3ccnc3)cn2)cc1F
< 10%	17	< 10%	–	–	–	c1csc(-c2ccc(Cn3ccnc3)cn2)c1
< 10%	24	< 10%	–	–	–	Fc1ccccc1-c1ccc(Cn2ccnc2)cn1
< 10%	10	< 10%	–	–	–	Fc1ccc(-c2ccc(Cn3ccnc3)cn2)cc1
< 10%	5	< 10%	–	–	–	Nc1ccc(-c2ccc(Cn3ccnc3)cn2)cc1
< 10%	31	< 10%	–	–	–	Nc1cccc(-c2ccc(Cn3ccnc3)cn2)c1
–	–	–	–	> 1 µM	–	N#Cc1cccc(-c2ccc(Cn3ccnc3)cn2)c1
< 10%	29	< 10%	–	–	–	c1ccc2c(-c3ccc(Cn4ccnc4)cn3)csc2c1
< 10%	26	< 10%	–	–	–	COc1ccccc1-c1ccc(Cn2ccnc2)cn1
< 10%	49	< 10%	–	–	–	c1ccc2c(-c3ccc(Cn4ccnc4)cn3)cccc2c1
< 10%	–	< 10%	–	> 1 µM	–	Fc1cccc(-c2ccc(Cn3ccnc3)cn2)c1
–	–	–	–	> 1 µM	–	c1ccc2oc(-c3ccc(Cn4ccnc4)cn3)cc2c1
–	3.2	–	–	–	–	c1ccc2cc(-c3ccc(Cn4ccnc4)cn3)ccc2c1
